Drawing on the array DNA melting data of Ke et al. (doi:10.1101/2024.01.08.574731), this text covers Tm and folding enthalpy for 74 sequences.

Data set [1] is described as follows: melting temperature; fluorescence melt of hairpins on a sequencing array, two-state fit, raised by 9.35 °C to match UV melts. To be noted: sodium 0.088 M. A digest of the protocol:
(§1)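 Cy3 fluorescence of library hairpins on a sequenced MiSeq flow cell, with annealed Cy3 and quencher oligos, was imaged in 50 mM Na-HEPES pH 8.0, 25 mM NaCl in 2.5 °C steps up to 60 °C. Signals were normalised to pre-quench Cy3 and to control variants. Melting temperature and folding enthalpy came from bootstrapped two-state fits, inverse-variance combined over four replicates. Fitted temperatures were raised by 9.35 °C to match UV melts.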

Data set [2] is described as follows: folding enthalpy; higher = less favourable; fluorescence melt of hairpins on a sequencing array, two-state fit. The following applies: sodium 0.088 M. The gist of the method: as §1

Turning to GCACTTCGAAAGAATTGC (((.(((....))).))), the Tm in data set [1] turned out to be 42.6 °C. The folding enthalpy in data set [2] is -132 kJ/mol.
The like results for GATCCATGGATGGATC ((((((....)))))) were, in that order, 53 °C and -163 kJ/mol.
As for GATCGTGGAAACACGGTC ((.((((....)))).)), the Tm in data set [1] worked out at 52.7 °C. For the same sequence, the folding enthalpy in data set [2] was -122 kJ/mol.
Take GCACAGCGAAAGCAGCGC ((.(.((....)).).)): the Tm in data set [1] stood at 53.6 °C. Further, in data set [2], the folding enthalpy is -81.1 kJ/mol.
The corresponding values for GAGATAGCGAAAGCTCTC (((..(((....)))))) are 40 °C and -66.6 kJ/mol.
As to GGTGACGAAAGTCCCACC ((((((....)))..))), the Tm in data set [1] turned out to be 43.4 °C. Also, in data set [2], the folding enthalpy was -54 kJ/mol.
Consider GCAGCGCGAAAGCTCTGC ((((.((....)).)))), for which the Tm in data set [1] came out at 62 °C. The folding enthalpy in data set [2] was -133 kJ/mol.
For GGAACACGAAAGTGGTCC (((.(((....))).))), the Tm in data set [1] was 60.7 °C. Moreover, the folding enthalpy in data set [2] is -133 kJ/mol.
For GCATTGCGAAAGCATGC (((.(((....)))))), the Tm in data set [1] was 55.7 °C. In addition, the folding enthalpy in data set [2] is -143 kJ/mol.
The like results for GGTGATCGAAAGATGACC (((.(((....))).))) were, in that order, 47.9 °C and -140 kJ/mol.
The like results for GGTAACCGAAAGGTAACC (((.(((....))).))) were, in that order, 50.8 °C and -87.2 kJ/mol.
The corresponding values for GGCCCAGGAAACCAGGCC ((((..(....)..)))) are 47 °C and -132 kJ/mol.
For GCGTGAACACGC ((((....)))), the Tm in data set [1] was determined as 68 °C. The folding enthalpy in data set [2] was -87.4 kJ/mol.
Turning to GGTGGCGGAAACGCCATC (.(((((....))))).), the Tm in data set [1] came out at 59.9 °C. For the same sequence, in data set [2], the folding enthalpy was -68.7 kJ/mol.
The corresponding values for GCCTTGCGAAAGCCCGGC (((..((....))..))) are 41.8 °C and -97.2 kJ/mol.
As for GTCGGCGAAAGCCTAGAC ((((((....)))..))), the Tm in data set [1] was 47.1 °C. For the same sequence, the folding enthalpy in data set [2] is -75.6 kJ/mol.
The like results for GCACTGCGAAAGCACGGC ((..(((....)))..)) were, in that order, 38.4 °C and -73.6 kJ/mol.
GATCGAAAAACGATC ((...........)): the Tm in data set [1] came to 39.2 °C. Moreover, the folding enthalpy in data set [2] is -84.9 kJ/mol.
For the sequence GCGGTACGAAAGTACGC (((.(((....)))))), the Tm in data set [1] was determined as 60.7 °C. In addition, in data set [2], the folding enthalpy was -111 kJ/mol.
The corresponding values for GGATGCGGAAACGCGTTC (.(.(((....))).).) are 41.5 °C and -72.6 kJ/mol.
For the sequence GCGTTCGAAAGAACACGC ((((((....)))..))), the Tm in data set [1] was found to be 50.5 °C. For the same sequence, in data set [2], the folding enthalpy was -92.5 kJ/mol.
As for GCGGCATACCGC ((((....)))), in data set [1], the Tm stood at 58.3 °C. The folding enthalpy in data set [2] is -134 kJ/mol.
The like results for GCCTTCCGAAAGGAGGGC (((.(((....))).))) were, in that order, 62.2 °C and -155 kJ/mol.
The corresponding values for CGAGTGAAAACTCG (((((....))))) are 54.6 °C and -103 kJ/mol.
As to GCTAGGCGAAAGCTCAGC (((..((....))..))), the Tm in data set [1] is 42.9 °C. Moreover, the folding enthalpy in data set [2] is -82 kJ/mol.
With GATACGGGAAACCATATC ((((.((....)).)))), in data set [1], the Tm worked out at 28.2 °C. Besides, the folding enthalpy in data set [2] was -80.8 kJ/mol.
On to TATCCGAAAGGATA (((((....))))), for which, in data set [1], the Tm came to 56.5 °C. In data set [2], the folding enthalpy is -69.2 kJ/mol.
The corresponding values for GAACGCGAAAGCGCCTTC ((((((....)))..))) are 35.8 °C and -46.4 kJ/mol.
The like results for GCGAACTGTCGC ((((....)))) were, in that order, 45.5 °C and -89.4 kJ/mol.
As to GTTAGCGGAAACGCTAAC (((((((....))))))), the Tm in data set [1] stood at 66.7 °C. Besides, the folding enthalpy in data set [2] was -179 kJ/mol.
The corresponding values for GCTTTCCGAAAGGATAGC (((.(((....))).))) are 51.5 °C and -150 kJ/mol.
The corresponding values for GGGTGGCGAAAGCCCCCC (((.(((....))).))) are 65 °C and -72.9 kJ/mol.
Regarding GCCGTAGGAAACTACAGC ((.((((....)))).)), the Tm in data set [1] came to 39.6 °C. Besides, in data set [2], the folding enthalpy was -49.1 kJ/mol.
The corresponding values for GAAGATGGAAACGTCTTC (((((.(....).))))) are 43.2 °C and -142 kJ/mol.
As to GACGTTGGAAACAACGCC (.(((((....))))).), in data set [1], the Tm stood at 48.8 °C. Also, the folding enthalpy in data set [2] is -51.8 kJ/mol.
For the sequence GACTCCGAAAGGAAGTC ((((((....))).))), in data set [1], the Tm was found to be 52.4 °C. In addition, in data set [2], the folding enthalpy was -120 kJ/mol.
On to GATCCCACTAGGGATC ((((((....)))))), for which the Tm in data set [1] is 65.9 °C. For the same sequence, in data set [2], the folding enthalpy is -139 kJ/mol.
GATCATAAGCATGATC ((((((....)))))): the Tm in data set [1] was found to be 46.5 °C. Also, in data set [2], the folding enthalpy is -132 kJ/mol.
Turning to GACATACGAAAGTAGTC (((.(((....)))))), the Tm in data set [1] amounted to 41.5 °C. Further, the folding enthalpy in data set [2] was -92.9 kJ/mol.
Consider GAGTACGAAAGTATGCTC ((((((....)))..))), for which the Tm in data set [1] came to 31.5 °C. For the same sequence, the folding enthalpy in data set [2] was -87.2 kJ/mol.
Take GTACTCCGAAAGGAATAC (((.(((....))).))): the Tm in data set [1] stood at 37.7 °C. For the same sequence, the folding enthalpy in data set [2] was -109 kJ/mol.
As to GCGTCGCGAAAGCCTCGC (((..((....))..))), the Tm in data set [1] was found to be 50.8 °C. Moreover, in data set [2], the folding enthalpy was -90.8 kJ/mol.
Consider GGCTAACGAAAGTTGCC (((.(((....)))))), for which the Tm in data set [1] stood at 54 °C. Moreover, the folding enthalpy in data set [2] was -126 kJ/mol.
For the sequence GAGTGAGGAAACTCACTC (((((((....))))))), in data set [1], the Tm was determined as 61.6 °C. Besides, in data set [2], the folding enthalpy is -170 kJ/mol.
Turning to GATCCTTAGAGGATC ((((((...)))))), in data set [1], the Tm stood at 50 °C. Further, the folding enthalpy in data set [2] is -118 kJ/mol.
For the sequence GAGTCGGGAAACCAACTC ((((.((....)).)))), the Tm in data set [1] was determined as 38.9 °C. Besides, the folding enthalpy in data set [2] is -129 kJ/mol.
The like results for GCATCGCCGAAAGGCTGC (((..(((....)))))) were, in that order, 43.4 °C and -59 kJ/mol.
The like results for GATCGGGTTTCCGATC ((((((....)))))) were, in that order, 60.7 °C and -167 kJ/mol.
The like results for GGTTTAACGAAAGTTACC (((..(((....)))))) were, in that order, 29.6 °C and -61.1 kJ/mol.
GGGGTCGAAAGACACCCC ((((((....)))..))): the Tm in data set [1] is 61.8 °C. The folding enthalpy in data set [2] is -52.6 kJ/mol.
The like results for GCGCCAGGAAACTGGCAC (.(((((....))))).) were, in that order, 47.5 °C and -51 kJ/mol.
With GCCACTCGAAAGAGGGC (((.(((....)))))), the Tm in data set [1] was 54.7 °C. The folding enthalpy in data set [2] was -102 kJ/mol.
Consider GTCGTGCGAAAGCATGAC (((.(((....))).))), for which the Tm in data set [1] was 66.3 °C. The folding enthalpy in data set [2] is -145 kJ/mol.
With GGATACCGAAAGGTGTCC (((.(((....))).))), the Tm in data set [1] is 58.8 °C. Also, in data set [2], the folding enthalpy is -184 kJ/mol.
The corresponding values for GGTGGCCGAAAGGCACC (((.(((....)))))) are 61.8 °C and -77.5 kJ/mol.
The like results for GGATTTGGAAACAAACCC ((.((((....)))).)) were, in that order, 35.6 °C and -126 kJ/mol.
Consider GGCACACGAAAGTGCGCC (((.(((....))).))), for which the Tm in data set [1] came to 66.7 °C. Further, in data set [2], the folding enthalpy is -154 kJ/mol.
Consider GCGGGGGCGAAAGCCCGC (((..(((....)))))), for which the Tm in data set [1] came out at 65.1 °C. Besides, the folding enthalpy in data set [2] is -47.7 kJ/mol.
The like results for GCACGCTCGAAAGAGTGC (((..(((....)))))) were, in that order, 50.2 °C and -87.6 kJ/mol.
The corresponding values for GGTTAGCGAAAGCTGACC (((.(((....))).))) are 58.4 °C and -152 kJ/mol.
GCCACCGAAAGGTCCGGC ((((((....)))..))): the Tm in data set [1] turned out to be 46.8 °C. Besides, the folding enthalpy in data set [2] was -71.3 kJ/mol.
Take GTGTGTGGAAACGCATAC ((.((.(....).)).)): the Tm in data set [1] is 36 °C. For the same sequence, the folding enthalpy in data set [2] was -95.7 kJ/mol.
On to GTCTTGTCGAAAGACGAC (((..(((....)))))), for which, in data set [1], the Tm is 50.4 °C. For the same sequence, the folding enthalpy in data set [2] was -75.9 kJ/mol.
For GCATACGAAAGTACTGC ((((((....))).))), the Tm in data set [1] was determined as 41.4 °C. Moreover, in data set [2], the folding enthalpy was -93.8 kJ/mol.
With GGCTTGGGAAACTGAGCC ((((..(....)..)))), in data set [1], the Tm amounted to 45.7 °C. For the same sequence, in data set [2], the folding enthalpy was -138 kJ/mol.
Regarding GACACTGGAAACGGTGTC (((((.(....).))))), the Tm in data set [1] is 52.9 °C. The folding enthalpy in data set [2] was -162 kJ/mol.
The corresponding values for GGCTCAGGAAACTAAGCC ((((.((....)).)))) are 39 °C and -122 kJ/mol.
The corresponding values for GTACCTGGAAACAGATAC (((.(((....))).))) are 32.7 °C and -78.5 kJ/mol.
As to GCCCAAGGAAACCTGGGC (((((.(....).))))), the Tm in data set [1] was 54.1 °C. In addition, in data set [2], the folding enthalpy was -183 kJ/mol.
The like results for GCGAAAATTCGC ((((....)))) were, in that order, 47.8 °C and -77.9 kJ/mol.
The like results for GAGGAGGGAAACCTTCTC (((.(((....))).))) were, in that order, 42.7 °C and -114 kJ/mol.
As to GAGTGCGGAAACGCACCC (.(((((....))))).), the Tm in data set [1] was 45.8 °C. The folding enthalpy in data set [2] was -36.7 kJ/mol.
Take GTCTCCCGAAAGGGCGAC (((.(((....))).))): the Tm in data set [1] was determined as 53.2 °C. The folding enthalpy in data set [2] is -129 kJ/mol.
Consider GCCGTGCGAAAGCACTGC ((.((((....)))).)), for which, in data set [1], the Tm is 61.8 °C. The folding enthalpy in data set [2] is -60.3 kJ/mol.
